Measured values from ChEMBL document CHEMBL1134346, “Labeling and evaluation of N-[11C]methylated quinoline-2-carboxamides as potential radioligands for visualization of peripheral benzodiazepine receptors” (J Med Chem, 2001).

Columns and labels:
Rattus norvegicus [1] = organism: Rattus norvegicus; assay: Tissue (cerebellum) distribution in Albino male CD rats after 5 minutes expressed as percent of injected dose per gram of organ.; type: ADME, organism-based; conditions: in vivo
How it was run: (§1)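 Radioligand given in saline into tail vein of male albino CD rats (225-250 g); 100-200 µCi per animal, 1-2 Ci/µmol at injection depending on radioligand. Three rats per time point were decapitated under light ether anaesthesia. Blood, plasma, brain regions and washed organs were weighed and gamma-counted. Uptake is %I.D./g tissue, mean ± SD.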

Rattus norvegicus [2] = organism: Rattus norvegicus; assay: Tissue (blood) distribution in Albino male CD rats after 15 minutes expressed as percent of injected dose per gram of organ.; type: ADME, organism-based; conditions: in vivo, 0.25 h; how it was run: as §1
Rattus norvegicus [3] = organism: Rattus norvegicus; assay: Tissue (adrenal gland) distribution in Albino male CD rats after 60 minutes expressed as percent of injected dose per gram of organ.; type: ADME, organism-based; conditions: in vivo, 1 h; how it was run: as §1
Rattus norvegicus [4] = organism: Rattus norvegicus; assay: Tissue (heart) distribution in Albino male CD rats after 60 minutes expressed as percent of injected dose per gram of organ.; type: ADME, organism-based; conditions: in vivo, 1 h; how it was run: as §1
Rattus norvegicus [5] = organism: Rattus norvegicus; assay: Tissue (kidney) distribution in Albino male CD rats after 5 minutes expressed as percent of injected dose per gram of organ.; type: ADME, organism-based; conditions: in vivo; how it was run: as §1
Rattus norvegicus [6] = organism: Rattus norvegicus; assay: Tissue (adrenal gland) distribution in Albino male CD rats after 5 minutes expressed as percent of injected dose per gram of organ.; type: ADME, organism-based; conditions: in vivo; how it was run: as §1
Rattus norvegicus [7] = organism: Rattus norvegicus; assay: Tissue (spleen) distribution in Albino male CD rats after 15 minutes expressed as percent of injected dose per gram of organ.; type: ADME, organism-based; conditions: in vivo, 0.25 h
Rattus norvegicus [8] = organism: Rattus norvegicus; assay: Tissue (cerebellum) distribution in Albino male CD rats after 90 minutes expressed as percent of injected dose per gram of organ.; type: ADME, organism-based; conditions: in vivo, 1.5 h; how it was run: as §1
Rattus norvegicus [9] = organism: Rattus norvegicus; assay: Tissue (testicle) distribution in Albino male CD rats after 60 minutes expressed as percent of injected dose per gram of organ.; type: ADME, organism-based; conditions: in vivo, 1 h
How it was run: (§2)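 Male albino CD rats (225-250 g) received the 11C-labelled radioligand in saline by tail-vein injection. Three rats per time point were decapitated under light ether anaesthesia at 5, 15, 30, 60 or 90 min. Blood was collected heparinized and plasma separated by centrifugation. The pituitary was dissected from the brain. Lung, liver (three-lobe pieces) and right deltoid muscle were sampled, washed in cold saline, gamma-counted and weighed. Results are %I.D./g.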

Rattus norvegicus [10] = organism: Rattus norvegicus; assay: Tissue (kidney) concentration of radioactivity at 30 min post-injection into Albino male CD rats with vehicle.; type: ADME, organism-based; conditions: in vivo, 0.5 h
How it was run: (§3)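 Separate groups of five rats received tail-vein PK 11195 (1.4-1.6 mg; 5 mg/kg) in 30 µL DMSO:EtOH 1:1, or vehicle alone, immediately before iv radioligand (90-170 µCi in saline, 0.9-1 Ci/µmol). Rats were decapitated at 30 min and tissues gamma-counted; values are %I.D./g.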

Rattus norvegicus [11] = organism: Rattus norvegicus; assay: Tissue (intestine) distribution in Albino male CD rats after 5 minutes expressed as percent of injected dose per gram of organ.; type: ADME, organism-based; conditions: in vivo; how it was run: as §1
Rattus norvegicus [12] = organism: Rattus norvegicus; assay: Tissue (heart) distribution in Albino male CD rats after 5 minutes expressed as percent of injected dose per gram of organ.; type: ADME, organism-based; conditions: in vivo; how it was run: as §1
Rattus norvegicus [13] = organism: Rattus norvegicus; assay: Tissue (pituitary) distribution in Albino male CD rats after 90 minutes expressed as percent of injected dose per gram of organ.; type: ADME, organism-based, Pituitary gland; conditions: in vivo, 1.5 h; how it was run: as §2
Rattus norvegicus [14] = organism: Rattus norvegicus; assay: Tissue (pituitary) distribution in Albino male CD rats after 15 minutes expressed as percent of injected dose per gram of organ.; type: ADME, organism-based, Pituitary gland; conditions: in vivo, 0.25 h; how it was run: as §2
Rattus norvegicus [15] = organism: Rattus norvegicus; assay: Tissue (heart) distribution in Albino male CD rats after 90 minutes expressed as percent of injected dose per gram of organ.; type: ADME, organism-based; conditions: in vivo, 1.5 h; how it was run: as §1
Rattus norvegicus [16] = organism: Rattus norvegicus; assay: Tissue (cortex) distribution in Albino male CD rats after 15 minutes expressed as percent of injected dose per gram of organ.; type: ADME, organism-based; conditions: in vivo, 0.25 h; how it was run: as §1
Rattus norvegicus [17] = organism: Rattus norvegicus; assay: Tissue (plasma) distribution in Albino male CD rats after 60 minutes expressed as percent of injected dose per gram of organ.; type: ADME, organism-based; conditions: in vivo, 1 h; how it was run: as §2
Rattus norvegicus [18] = organism: Rattus norvegicus; assay: Tissue (blood) distribution in Albino male CD rats after 60 minutes expressed as percent of injected dose per gram of organ.; type: ADME, organism-based; conditions: in vivo, 1 h; how it was run: as §1
[19] = target: Translocator protein (Rattus norvegicus) (UniProt P16257); assay: Tissue (kidney) concentration of radioactivity at 30 min post-injection into Albino male CD rats after pretreatment with cold PK 11195.; type: functional, tissue-based; how it was run: as §3
[20] = target: Translocator protein (Rattus norvegicus) (UniProt P16257); assay: Tissue (cortex) concentration of radioactivity at 30 min post-injection into Albino male CD rats after pretreatment with cold PK 11195.; type: functional; how it was run: as §3
Rattus norvegicus [21] = organism: Rattus norvegicus; assay: Tissue (plasma) distribution in Albino male CD rats after 90 minutes expressed as percent of injected dose per gram of organ.; type: ADME, organism-based; conditions: in vivo, 1.5 h; how it was run: as §2
Rattus norvegicus [22] = organism: Rattus norvegicus; assay: Tissue (adrenal gland) distribution in Albino male CD rats after 90 minutes expressed as percent of injected dose per gram of organ.; type: ADME, organism-based; conditions: in vivo, 1.5 h; how it was run: as §1
Rattus norvegicus [23] = organism: Rattus norvegicus; assay: Tissue (kidney) distribution in Albino male CD rats after 30 minutes expressed as percent of injected dose per gram of organ.; type: ADME, organism-based; conditions: in vivo, 0.5 h; how it was run: as §1
Rattus norvegicus [24] = organism: Rattus norvegicus; assay: Tissue (spleen) distribution in Albino male CD rats after 60 minutes expressed as percent of injected dose per gram of organ.; type: ADME, organism-based; conditions: in vivo, 1 h
Rattus norvegicus [25] = organism: Rattus norvegicus; assay: Tissue (heart) distribution in Albino male CD rats after 30 minutes expressed as percent of injected dose per gram of organ.; type: ADME, organism-based; conditions: in vivo, 0.5 h; how it was run: as §1
Rattus norvegicus [26] = organism: Rattus norvegicus; assay: Tissue (testicle) distribution in Albino male CD rats after 90 minutes expressed as percent of injected dose per gram of organ.; type: ADME, organism-based; conditions: in vivo, 1.5 h
Rattus norvegicus [27] = organism: Rattus norvegicus; assay: Tissue (testicle) distribution in Albino male CD rats after 5 minutes expressed as percent of injected dose per gram of organ.; type: ADME, organism-based; conditions: in vivo; how it was run: as §2
Rattus norvegicus [28] = organism: Rattus norvegicus; assay: Tissue (cortex) distribution in Albino male CD rats after 30 minutes expressed as percent of injected dose per gram of organ.; type: ADME, organism-based; conditions: in vivo, 0.5 h; how it was run: as §1
Rattus norvegicus [29] = organism: Rattus norvegicus; assay: Tissue (spleen) distribution in Albino male CD rats after 5 minutes expressed as percent of injected dose per gram of organ.; type: ADME, organism-based; conditions: in vivo; how it was run: as §2
Rattus norvegicus [30] = organism: Rattus norvegicus; assay: Tissue (liver) distribution in Albino male CD rats after 5 minutes expressed as percent of injected dose per gram of organ.; type: ADME, organism-based; conditions: in vivo; how it was run: as §2
Rattus norvegicus [31] = organism: Rattus norvegicus; assay: Tissue (heart) distribution in Albino male CD rats after 15 minutes expressed as percent of injected dose per gram of organ.; type: ADME, organism-based; conditions: in vivo, 0.25 h; how it was run: as §1
Rattus norvegicus [32] = organism: Rattus norvegicus; assay: Tissue (liver) distribution in Albino male CD rats after 15 minutes expressed as percent of injected dose per gram of organ.; type: ADME, organism-based; conditions: in vivo, 0.25 h; how it was run: as §1
[33] = target: Translocator protein (Rattus norvegicus) (UniProt P16257); assay: Tissue (lung) concentration of radioactivity at 30 min post-injection into Albino male CD rats after pretreatment with cold PK 11195.; type: functional
How it was run: (§4)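 Blocking study in male albino CD rats, five per group. Immediately before the 11C radioligand (in saline, i.v. tail vein), rats received 30 µL tail-vein PK 11195 (5 mg/kg; 1.4-1.6 mg) in DMSO:EtOH 1:1, or vehicle. Rats were decapitated at 30 min. Tissues were dissected, washed, gamma-counted and weighed as in the biodistribution study. Results are %I.D./g.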

Rattus norvegicus [34] = organism: Rattus norvegicus; assay: Tissue (lung) distribution in Albino male CD rats after 90 minutes expressed as percent of injected dose per gram of organ.; type: ADME, organism-based; conditions: in vivo, 1.5 h; how it was run: as §2
Rattus norvegicus [35] = organism: Rattus norvegicus; assay: Tissue (muscle) distribution in Albino male CD rats after 30 minutes expressed as percent of injected dose per gram of organ.; type: ADME, organism-based; conditions: in vivo, 0.5 h; how it was run: as §2
Rattus norvegicus [36] = organism: Rattus norvegicus; assay: Tissue (cortex) concentration of radioactivity at 30 min post-injection into Albino male CD rats with vehicle.; type: ADME, organism-based; conditions: in vivo, 0.5 h; how it was run: as §3
Rattus norvegicus [37] = organism: Rattus norvegicus; assay: Tissue (blood) distribution in Albino male CD rats after 30 minutes expressed as percent of injected dose per gram of organ.; type: ADME, organism-based; conditions: in vivo, 0.5 h; how it was run: as §1
Rattus norvegicus [38] = organism: Rattus norvegicus; assay: Tissue (pituitary) distribution in Albino male CD rats after 5 minutes expressed as percent of injected dose per gram of organ.; type: ADME, organism-based, Pituitary gland; conditions: in vivo; how it was run: as §2
Rattus norvegicus [39] = organism: Rattus norvegicus; assay: Tissue (cerebellum) distribution in Albino male CD rats after 60 minutes expressed as percent of injected dose per gram of organ.; type: ADME, organism-based; conditions: in vivo, 1 h; how it was run: as §1
Rattus norvegicus [40] = organism: Rattus norvegicus; assay: Tissue (pituitary) concentration of radioactivity at 30 min post-injection into Albino male CD rats with vehicle.; type: ADME, organism-based, Pituitary gland; conditions: in vivo, 0.5 h; how it was run: as §4

Chain of Translocator protein (Rattus norvegicus) (P16257 whole entry, looked up): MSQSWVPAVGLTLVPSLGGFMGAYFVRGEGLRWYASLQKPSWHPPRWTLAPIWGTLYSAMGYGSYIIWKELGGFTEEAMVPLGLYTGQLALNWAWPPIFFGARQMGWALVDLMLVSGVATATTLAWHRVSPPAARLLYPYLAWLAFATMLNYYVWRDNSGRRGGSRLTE

Work on `Cc1c(C(=O)N(C)Cc2ccccc2)nc2ccccc2c1-c1ccccc1` yielded an I.D./g (Rattus norvegicus [1]) of 0.25%, an I.D./g (Rattus norvegicus [2]) of 0.09% and an I.D./g (Rattus norvegicus [3]) of 4%. It also gave an I.D./g (Rattus norvegicus [4]) of 2.09%, an I.D./g (Rattus norvegicus [5]) of 0.79% and an I.D./g (Rattus norvegicus [6]) of 0.77%. For the same compound, the I.D./g (Rattus norvegicus [7]) was 1.27%, the I.D./g (Rattus norvegicus [8]) was 0.09% and the I.D./g (Rattus norvegicus [9]) was 0.15%. It also gave an I.D./g (Rattus norvegicus [10]) of 0.19%, an I.D./g (Rattus norvegicus [11]) of 0.3% and an I.D./g (Rattus norvegicus [12]) of 1.79%. It also gave an I.D./g (Rattus norvegicus [13]) of 0.15%, an I.D./g (Rattus norvegicus [14]) of 0.49% and an I.D./g (Rattus norvegicus [15]) of 2.38%. It also gave an I.D./g (Rattus norvegicus [16]) of 0.17%, an I.D./g (Rattus norvegicus [17]) of 0.05% and an I.D./g (Rattus norvegicus [18]) of 0.06%. For the same compound, the I.D./g [19] was under 0.05%, the I.D./g [20] was 0.02% and the I.D./g (Rattus norvegicus [21]) was 0.05%. The I.D./g (Rattus norvegicus [22]) was 3.74%, the I.D./g (Rattus norvegicus [23]) was 1.05% and the I.D./g (Rattus norvegicus [24]) was 1.55%. For the same compound, the I.D./g (Rattus norvegicus [25]) was 2.58%, the I.D./g (Rattus norvegicus [26]) was 0.2% and the I.D./g (Rattus norvegicus [27]) was 0.06%. The I.D./g (Rattus norvegicus [28]) was 0.09%, the I.D./g (Rattus norvegicus [29]) was 0.28% and the I.D./g (Rattus norvegicus [30]) was 0.37%. For the same compound, the I.D./g (Rattus norvegicus [31]) was 2.62%, the I.D./g (Rattus norvegicus [32]) was 0.59% and the I.D./g [33] was under 0.05%. The I.D./g (Rattus norvegicus [34]) was 1.21%, the I.D./g (Rattus norvegicus [35]) was 0.26% and the I.D./g (Rattus norvegicus [36]) was 0.02%. The I.D./g (Rattus norvegicus [37]) was 0.06%, the I.D./g (Rattus norvegicus [38]) was 0.33% and the I.D./g (Rattus norvegicus [39]) was 0.08%. For the same compound, the I.D./g (Rattus norvegicus [40]) was 0.11%.
